Sampled rows, rich in hits. Any-hit rate of the full collection: about 2.4%.
Apaf-1 inh = inhibitors of human Apaf-1 apoptosome, primary screen, biochemical, DEVD-Rh110 fluorescence, uHTS; Apoptotic protease-activating factor 1 (Homo sapiens), O14727; reconstituted apoptosome caspase-3 activity; inhibition, % at 20 µM; 0.71% of 330,000 active; AID 489030, 2010; active = inhibition of at least 40% at 20 µM;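 also: plate controls were DMSO wells for no effect and DEVD-CHO caspase inhibitor wells for full effect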
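Assay system – apoptosome proteins · Medium – Hepes buffer, pH 7.5 · Also added – cytochrome c with DEVD-Rh110 · Timing – 30 min compound preincubation, 50 min activation, room temperature · Detection – Rh110 fluorescence, excitation 480 nm, emission 540 nm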
PAD4 FP inh = human PAD4 inhibitors, primary screen, biochemical, fluorescence polarization, 1536-well format; recombinant PAD4, RCA probe fluorescence polarization; 0.41% of 330,000 active; AID 485272, 2010; inhibition, % at 6.36 µM;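 active = percent inhibition above a cutoff equal to the mean of all tested compounds plus 3 SD, cut at about 15% in these data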;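 also: 0% = PAD4 with RCA probe and DMSO and 100% = probe without PAD4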
TCR CD3 inh = inhibitors of human TCR-CD3 interaction, primary screen, biochemical, fluorescence, TAMRA-labeled TCR probe; inhibition, % at 9.4 µM; AID 651800, 2012; 0.37% of 360,000 active; in the data active = inhibition above about 19%;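 also: recombinant mutant TCR 2C K166C tagged with TAMRA read by polarization; 0% = receptor in buffer alone and 100% = receptor with positive control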
GSTO1 inh = inhibitors of recombinant GSTO1, primary screen, counter-screen for RBBP9 inhibitor project, biochemical, fluorescence polarization | Glutathione S-transferase omega-1 (Homo sapiens), P78417 | 1.1% of 300,000 active | inhibition, % at 5.96 µM | AID 1974, 2009 | activity-based probe fluorescence polarization;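 active = inhibition above the campaign mean inhibition plus 3 SD, cut at about 35% in these data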;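 also: 0% = GSTO1-1 with DMSO and 100% = wells lacking GSTO1-1 enzyme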
Target sequence (P78417 whole entry, looked up): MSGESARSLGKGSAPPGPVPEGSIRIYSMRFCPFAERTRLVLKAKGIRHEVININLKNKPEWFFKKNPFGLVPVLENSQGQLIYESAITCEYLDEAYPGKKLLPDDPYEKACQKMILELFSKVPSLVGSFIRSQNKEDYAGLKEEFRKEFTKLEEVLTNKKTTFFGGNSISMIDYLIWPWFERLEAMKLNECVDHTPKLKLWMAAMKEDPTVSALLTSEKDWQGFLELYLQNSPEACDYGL
SIAE primary = human SIAE inhibitors, primary screen, biochemical, fluorescence polarization, FP-Rh probe, 1536-well HTS | Sialate O-acetylesterase (Homo sapiens), Q9HAT2 | SIAE FP-Rh probe binding | inhibition, % at 9.66 µM | 0.69% of 370,000 active | AID 1053197, 2014;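 active = inhibition above a cutoff: mean of compounds within the control limits plus 3 SD of those, cut at about 17% in these data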;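 also: 0% = plate median of compound wells and 100% = probe without SIAE protein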
TDP2 absorb = human TDP2 enzyme inhibitors, primary screen, biochemical, epi absorbance, recombinant enzyme; inhibition, % at 12.8 µM; 0.34% of 370,000 active; Tyrosyl-DNA phosphodiesterase 2 (Homo sapiens), O95551; T5PNP hydrolysis, p-nitrophenol absorbance 415 nm; AID 720702, 2013;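 active = inhibition above the mean of all tested compounds plus 3 SD, set per campaign, cut at about 25% in these data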;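 also: 0% = DMSO with enzyme and 100% = buffer with substrate but no TDP2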
Target sequence (O95551 whole entry, looked up): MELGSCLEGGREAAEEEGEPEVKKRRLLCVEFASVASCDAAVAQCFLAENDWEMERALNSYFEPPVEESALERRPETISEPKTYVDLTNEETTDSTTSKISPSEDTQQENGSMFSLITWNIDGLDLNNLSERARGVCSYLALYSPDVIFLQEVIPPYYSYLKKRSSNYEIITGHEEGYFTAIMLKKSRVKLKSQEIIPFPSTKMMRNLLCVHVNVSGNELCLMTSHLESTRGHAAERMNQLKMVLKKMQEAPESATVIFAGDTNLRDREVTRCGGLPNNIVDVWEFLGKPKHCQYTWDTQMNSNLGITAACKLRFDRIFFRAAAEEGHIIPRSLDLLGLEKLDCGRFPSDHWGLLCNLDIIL
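Read-out basis: percent inhibition. System: recombinant human TDP2. Buffer or medium: Mg2+-containing Tris-HCl buffer, pH 7.5. Repeats: single replicate. Timing: reaction 2 h, 37 °C. Benchmarks: high control without enzyme, low control DMSO plus TDP2. Probe or stimulus: 5 mM T5PNP. Doses: 12.8 µM only. Measured by: epi absorbance of p-nitrophenol freed from T5PNP by hydrolysis.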
GSTO1 inh conf = GSTO1 inhibitor hit confirmation, counter-screen for RBBP9 inhibitor project, biochemical, fluorescence polarization, triplicate. shares compounds with GSTO1 inh. recombinant GSTO1, probe fluorescence polarization. inhibition, % at 5.96 µM. 54% of 2,400 active;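 active = inhibition above the primary screen's cutoff, its mean inhibition plus 3 SD, cut at about 35% in these data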;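 also: loss of polarization as inhibitors block binding of rhodamine sulfonate ester activity probe; 0% = GSTO1 with DMSO and 100% = wells lacking GSTO1 enzyme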
PAD4 confirm = human PAD4 inhibitors, confirmation, biochemical, fluorescence polarization; 28% of 1,200 active; AID 488796, 2010; recombinant PAD4, RCA probe fluorescence polarization; inhibition, % at 6.36 µM; shares compounds with PAD4 FP inh;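 active = mean inhibition across replicates above the hit cutoff set by the earlier primary screen, cut at about 15% in these data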;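 also: inhibitors block active-site labeling by the probe so polarization falls; 0% = PAD4 with probe and DMSO and 100% = probe without PAD4 enzyme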
Apaf-1 inh conf = Apaf-1 inhibitors, single-dose retest, confirmation, biochemical, fluorescence, DEVD-Rh110, 20 µM; reconstituted apoptosome, caspase-3 DEVD-Rh110 fluorescence; shares compounds with Apaf-1 inh; 25% of 1,800 active; AID 504614, 2011; inhibition, % at 20 µM;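 active = mean inhibition of at least 40% at 20 µM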;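 also: plate controls were DMSO wells for no effect and DEVD-CHO caspase inhibitor control wells for full effect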
Rh110 quench = Rh110 fluorescence interference by putative Apaf-1 inhibitors, confirmation, artefact control for Apaf-1 inhibitor project, biochemical, 20 µM | shares compounds with Apaf-1 inh | quenched caspase reaction | activation (fluorescence interference), % at 20 µM | 1,800 tested, under 10 active | AID 504615, 2011;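 active = signal rise of 40% or more at 20 µM, treated as a fluorescence artifact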
Apaf1 inh interf = fluorescence interference of Apaf-1 inhibitor hits, dose response, artefact control for Apaf-1 inhibitor project. IC50, µM. shares compounds with Apaf-1 inh. fluorescence interference counterscreen, Apaf-1 assay format. AID 588538, 2011. 460 tested, under 10 active; call rule not given here
* = called active by the depositor; x = no result given.

SMILES	Apaf-1 inh	PAD4 FP inh	TCR CD3 inh	GSTO1 inh	SIAE primary	TDP2 absorb	GSTO1 inh conf	Apaf-1 inh conf	Rh110 quench	Apaf1 inh interf	others
CCCC(C)NC(=O)CSCc1ccc(OC)cc1 (stereo not drawn)	5	1	-2	-3	7	-10	x	x	x	x
Cc1cc(=O)[nH]c(N/N=C/c2ccc(O)c(O)c2)n1	5	0	15	42*	10	-5	7	x	x	x
O=C(O)CC1S/C(=N/N=C/c2ccc(-c3ccccc3[N+](=O)[O-])o2)NC1=O (stereo not drawn)	73*	20*	-8	62*	0	0	9	21	2	x	PAD4 confirm=-2
CCOC(=O)c1c(C)oc2c1C(=O)c1ccccc1C2=O	69*	6	1	66*	-1	-6	64*	68*	2	>100
Cc1ccc(S(=O)(=O)c2nc(S(C)(=O)=O)sc2N2CCOCC2)cc1	-2	0	7	-3	4	-6	x	x	x	x
CCN(CC)C(=O)C1c2ccccc2Oc2ccccc21	-3	80*	8	44*	4	-10	9	x	x	x	PAD4 confirm=7
O=C(CN1CCN(S(=O)(=O)N2CCCCC2)CC1)Nc1cc(Cl)ccc1Cl	1	1	5	5	6	7	x	x	x	x
N#Cc1c(N2CCCC2)nc(N)c2c(N)nc(N3CCCC3)cc12	98*	48*	2	93*	-2	9	91*	99*	9	>100	PAD4 confirm=43*
CCCc1ccccc1OCCNS(=O)(=O)c1cc2c(cc1C)OCC(=O)N2	19	4	2	43*	-1	-8	30	x	x	x
S=C(NCC1CCCO1)Nc1ccc(Cl)cc1 (stereo not drawn)	11	4	-2	6	-4	9	x	x	x	x
Cc1c2ccccc2nc2c(F)c(NCCO)c(F)c(F)c12	54*	11	16	62*	16	13	13	22	0	x
O=C1c2ccccc2-c2onc3ccc(NCc4ccco4)c1c23	69*	89*	x	100*	x	x	53*	30	-50	x
Cc1oc2c(c1C(=O)O)C(=O)c1ccccc1C2=O	79*	9	8	61*	-4	11	62*	69*	-1	>100
COc1ccc2ccc3c(c2c1)N=CC1(O3)N(C)c2ccccc2C1(C)C (stereo not drawn)	13	59*	x	90*	x	x	5	x	x	x	PAD4 confirm=6
CCSc1nnc(-c2ccccc2NC(=O)CC)c(=O)[nH]1	12	-5	9	-3	0	-1	x	x	x	x
O=C1c2ccccc2CN1c1ccccc1	-14	-2	14	-4	-7	-9	x	x	x	x
COc1cc(-c2nc3n(n2)C(c2ccncc2)C(C(N)=O)=C(C)N3)cc(OC)c1OC (stereo not drawn)	-1	-4	-11	-3	-6	-16	x	x	x	x
NC(=O)c1cc(S(=O)(=O)N2CCN(c3cccc(Cl)c3)CC2)cs1	6	1	10	8	0	0	x	x	x	x
CCNC(=O)COC(=O)c1cc(C)n(-c2ccccc2)c1C	5	-6	-4	1	-1	5	x	x	x	x
O=[N+]([O-])c1cc(Cl)c(O)c2ncccc12	38	x	1	x	13	1	x	x	x	x
CCN(CC)c1ccc(N=Cc2ccc([N+](=O)[O-])o2)cc1	56*	8	5	73*	7	-2	10	27	10	x
Cc1ccc(Cl)cc1NC1=C/C(=N\S(=O)(=O)c2cccs2)c2ccccc2C1=O	95*	52*	-2	74*	7	23	94*	97*	0	>100	PAD4 confirm=54*
CC(=O)OCCCNc1cc(Sc2nc3ccccc3s2)c2nonc2c1[N+](=O)[O-]	96*	-15	x	45*	x	x	7	29	1	x
O=C(NCCc1ccc(Cl)cc1)C(=O)c1c[nH]c2ccccc12	5	-1	1	-10	3	7	x	x	x	x
CC1=NN(c2ccccc2)C(=O)/C1=C\c1cn(CCC#N)nc1-c1ccc(Cl)cc1	80*	19*	-9	53*	3	5	10	23	12	x	PAD4 confirm=6
SMILES	Apaf-1 inh	PAD4 FP inh	TCR CD3 inh	GSTO1 inh	SIAE primary	TDP2 absorb	GSTO1 inh conf	Apaf-1 inh conf	Rh110 quench	Apaf1 inh interf	others
CCOC(=O)C1CCCN(C(=O)C2c3ccccc3Oc3ccccc32)C1 (stereo not drawn)	25	94*	5	46*	4	-5	5	x	x	x	PAD4 confirm=11
COc1ccc(-c2nc(-c3ccccc3)c(-c3cc([N+](=O)[O-])ccc3C)[nH]2)cc1OC	11	1	6	2	3	4	x	x	x	x
CC(C)CC1C(=O)N(Cc2cn(CCC3OCCO3)nn2)CCS(=O)(=O)N1Cc1ccc(-c2ccc(Cl)c(Cl)c2)cc1 (stereo not drawn)	x	x	0	x	-12	4	x	x	x	x
CCCC[n+]1ccn(C2=C([O-])c3ccccc3C(=O)/C2=N\S(=O)(=O)c2ccc(Cl)cc2)c1	52*	-8	3	75*	8	11	71*	56*	15	>100
Cc1cccc2sc(NNC(=O)c3cc(=O)c4ccccc4o3)nc12	12	4	-1	17	13	-6	x	x	x	x
O=C(CSc1nnc(-c2ccccn2)n1Cc1ccco1)c1ccccc1	12	-1	1	0	-2	-10	x	x	x	x
Cc1ccc(NC2=C/C(=N\S(=O)(=O)c3cccs3)c3ccccc3C2=O)c(C)c1	95*	65*	x	81*	x	x	89*	95*	-1	>100	PAD4 confirm=56*
